This note sets out measurements from ChEMBL document CHEMBL4043282, “Discovery of the First Potent, Selective, and Orally Bioavailable Signal Peptide Peptidase-Like 2a (SPPL2a) Inhibitor Displaying Pronounced Immunomodulatory Effects In Vivo” (J Med Chem, 2018).

By IC50 is commonly meant the midpoint of a concentration-inhibition curve. Usually inhibition stands for how much of the control response was suppressed. As a reminder, the thermodynamic solubility is solubility found after equilibrating the solid with the medium.

In data set [1] the test system is Mus musculus. The data set is described as follows: Dose normalized drug uptake in Balb/c mouse at 5 mg/kg, iv by LC/MS/MS analysis. Format: ADME, organism-based. Particulars: in vivo.
The subject of data set [2] is Rattus norvegicus. The data set is described as follows: Dose normalized drug uptake in Wistar rat at 10 mg/kg, po bid measured up to 7 hrs by LC/MS/MS analysis. It counts as ADME, organism-based, Wister. Particulars: in vivo.
Data set [3] deals with T1, Signal peptide peptidase-like 2A (Mus musculus, UniProt Q9JJF9).
T1 sequence (Q9JJF9 whole entry): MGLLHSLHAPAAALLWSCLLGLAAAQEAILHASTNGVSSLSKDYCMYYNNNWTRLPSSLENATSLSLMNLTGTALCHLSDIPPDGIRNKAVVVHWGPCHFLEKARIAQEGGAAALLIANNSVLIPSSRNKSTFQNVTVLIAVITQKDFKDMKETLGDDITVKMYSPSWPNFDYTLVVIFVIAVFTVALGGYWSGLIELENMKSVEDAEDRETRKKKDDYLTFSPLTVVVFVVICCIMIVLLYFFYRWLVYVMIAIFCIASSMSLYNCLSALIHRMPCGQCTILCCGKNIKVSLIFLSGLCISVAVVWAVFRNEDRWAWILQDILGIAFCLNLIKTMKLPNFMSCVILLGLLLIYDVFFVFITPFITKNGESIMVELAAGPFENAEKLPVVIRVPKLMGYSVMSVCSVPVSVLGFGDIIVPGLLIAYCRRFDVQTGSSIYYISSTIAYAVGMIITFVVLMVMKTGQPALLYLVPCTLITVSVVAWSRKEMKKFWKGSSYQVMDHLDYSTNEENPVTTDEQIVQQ
The data set is described as follows: Inhibition of mouse SPPL2a expressed in human U2OS cells using EGFP-labeled TNFalpha (1 to 77 residues) NLS as substrate after 24 hrs by Hoechst staining based high content imaging assay. It counts as cell-based. Summed up: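 Stable U-2 OS lines expressing human SPPL2a, SPPL2b or SPP constitutively (mouse SPPL2a line analogous, mouse TNFα(aa1-77)-NTF-EGFP-NLS) with doxycycline-inducible EGFP substrate. 3000 cells/well, 3−4 h, then 11-point inhibitor 100 μM to 1 nM, 0.9% DMSO, 5 μg/mL doxycycline, 24 h 37 °C. PFA fixed, Hoechst nuclei; nuclear minus cytoplasmic EGFP intensity; inhibition vs 0.5 μM reference and DMSO; IC50 by nonlinear regression.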

The nature of data set [4]: Total plasma concentration in mouse at 10 mg/kg administered via oral gavage measured after 16 hrs post dose by LC/MS/MS analysis. It counts as ADME, organism-based. Summed up:
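Mice dosed by oral gavage in 0.5% MC:0.5% Tween or PEG:D5W 3:1. 50 μL blood taken retro-orbitally into LiHep tubes; in chronically dosed animals the trough sample came before the morning dose. Kept on ice, plasma separated by centrifugation at 2823g, 5 min, stored at −20 °C until analysis.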

In data set [5] the test system is Rattus norvegicus. The data set is described as follows: In vivo inhibition of SPPL2a in Lewis rat assessed as accumulation of CD74/p8 in blood at 3 mg/kg first dose administered via oral gavage followed by second dose after 8 hrs measured 16 hrs post second dose by Western blot method. It counts as functional, organism-based. Summed up: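 Rat blood (200 μL) red cells lysed with RBC lysis buffer three times, pellet lysed in Tris pH 6.8/NaCl/EDTA/Triton X-100/deoxycholate with protease inhibitors; Western blot for CD74/p8 with affinity-purified antibody specific for rat CD74/p8 at 1:200.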

Data set [6] is described as follows: Total concentration in Lewis rat blood at 3 mg/kg, po bid after 24 hrs by LC/MS/MS analysis. Format: ADME, organism-based. Particulars: read-out: Drug uptake.
Data set [7] in a line: Drug uptake in Lewis rat spleen at 10 mg/kg, po bid after 24 hrs by LC/MS/MS analysis. Format: ADME, organism-based. Particulars: read-out: Drug uptake.
A short description of data set [8]: Drug uptake in Lewis rat spleen at 1 mg/kg, po bid after 24 hrs by LC/MS/MS analysis. It counts as ADME, organism-based. The settings on record: read-out: Drug uptake.
In data set [9] the test system is Mus musculus. The data set is described as follows: Immunomodulatory activity in mouse assessed as reduction in myloid dendritic cells in splenocyte administered via oral gavage bid at 8 and 16 hrs dosing interval between first and second dose respectively for 11 days measured 16 hrs post last dose on day 12 by B220 staining based flow cytometry. Format: functional, cell-based.

Another data set concerns Plasma. As to the kind of experiment: Cmin in mouse plasma at 10 mg/kg, po bid administered at 8 and 16 hrs dosing interval between first and second dose respectively for 11 days measured predose on day 12 by LC/MS/MS analysis. It counts as ADME, organism-based. Particulars: in vivo, read-out: Cmin. Summed up: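 Mice gavaged bid in 0.5% MC:0.5% Tween or PEG:D5W 3:1; trough sample taken before the morning dose; 50 μL retro-orbital blood into LiHep tubes, kept on ice, plasma separated at 2823g for 5 min, stored at −20 °C until analysis.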

In data set [10] the target is T2, Signal peptide peptidase-like 2A (Mus musculus) (UniProt Q9JJF9).
T2 sequence (whole entry): T1 sequence (Q9JJF9 whole entry)
Particulars: 2 uM.

The nature of data set [11]: Equilibrium solubility of the compound at pH 6.8 after 24 hrs by saturation shake flask based UV-HPLC method. Format: physicochemical. The settings on record: buffer.
The nature of data set [12]: Drug uptake in mouse spleen at 10 mg/kg, po administered as single dose after 4 hrs by LC/MS/MS analysis. Format: ADME, organism-based. The settings on record: read-out: Drug uptake.
A short description of data set [13]: Total plasma concentration in mouse at 10 mg/kg, po administered as single dose after 4 hrs by LC/MS/MS analysis. It counts as ADME, organism-based.
Data set [14] in a line: Stability in rat liver microsomes at […] preincubated for 3 mins followed by NADPH addition measured after 1 hr in presence of GSH and [13C2-15N-glycine]-GSH by HPLC/MS method. The settings on record: read-out: Stability. Format: ADME, microsome. Background: Microsomes from liver hold many membrane-bound enzymes, among them those of drug oxidation.
Data set [15] can be described thus: Stability in mouse liver microsomes at […] preincubated for 3 mins followed by NADPH addition measured after 1 hr in presence of GSH and [13C2-15N-glycine]-GSH by HPLC/MS method. It counts as ADME, microsome. Particulars: read-out: Stability.
The target of data set [16] is T2, Signal peptide peptidase-like 2A (Mus musculus). The data set is described as follows: Reversible inhibition of SPPL2a in mouse A20 cells assessed as increase in CD74/p8 accumulation at 2 uM preincubated for 16 hrs followed by compound wash out measured up to 2 hrs by Western blot method. Format: cell-based.
In data set [17] the test system is Mus musculus. The data set is described as follows: In vivo inhibition of SPPL2a in mouse assessed as increase in CD74/p8 accumulation in splenocytes at 100 mg/kg, po administered as single dose measured after 4 hrs by Western blot method. Format: functional, organism-based. (In general: A western blot detects proteins with antibodies after separation by electrophoresis.)

Data set [18] is described as follows: Volume of distribution at steady state in Balb/c mouse at 5 mg/kg, iv by LC/MS/MS analysis. Particulars: in vivo, read-out: Vdss. Format: ADME, organism-based.
The target in data set [19] is T1, Signal peptide peptidase-like 2A. The data set is described as follows: Inhibition of SPPL2a in mouse whole blood assessed as increase in CD74/p8 accumulation after 5.5 hrs by Western bot method. Summed up: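 Mouse whole blood (200 μL) with compound from 20× stock, 0.5% DMSO final, 5.5 h at 37 °C, 5% CO2 with rotation. RBC lysis, washes, lysis in Tris pH 6.8/Triton/deoxycholate buffer; Western blot with rat anti-mouse CD74 (In-1); p8 band intensity normalized to CD74 full-length/β-actin for dose response.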

In data set [20] the test system is Mus musculus. The data set is described as follows: In vivo inhibition of mouse gamma-secretase assessed as effect on Hes1 mRNA level in thymus up to 100 mg/kg, po administered as single dose by RT-PCR method. It counts as organism-based. Summed up:
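Thymus and jejunum excised into RNALater, 4 °C overnight, washed, frozen at −80 °C; total RNA from 10 mg tissue by MagNA Pure LC; Hes1 measured by TaqMan real-time PCR; significance by two-tailed heteroscedastic Student's t-test.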

≈ marks a conversion by molar mass, not a printed value. Calls of active or inactive are those of the source. No cut-off for these calls is given here.

For the compound `Cc1ncc(F)cc1NC(=O)C[C@H](C(=O)N[C@@H]1C(=O)N2CC3(CC3)CN2C(=O)c2ccccc21)C1CC1`, the figures for the Druguptake/dose in the data set with Mus musculus [1] and with Rattus norvegicus [2] were 264 nM and 421 nM, respectively. The compound also came in with a concentration for half-maximal inhibition (IC50) in data set [3] of 180 nM. The compound also returned a concentration at 16 h in data set [4] of 11.8 nM. The inhibition result with Rattus norvegicus [5] is “Active”. For the same compound, the concentration at 24 h is 231 nM in [6], 2400 nM in [7] and 330 nM in data set [8]. Further, the Activity entry in the data set on Mus musculus [9] is “Dose-dependent effect”. Also, the concentration in the data set with Plasma was 66 nM. The same compound returned an inhibition in data set [10] of 50%.

For `Cc1ccccc1NC(=O)C[C@@H](C)C(=O)N[C@@H]1C(=O)N2CCCN2Cc2ccccc21`, the solubility (thermodynamic) at 24 h in [11] is 263 µM (≈ 111 µg/mL). In addition, the concentration at 4 h in data set [12] was found to be 127 nM; in [13], 57 nM. For the same compound, the results for the remaining at 1 h in data set [14] and in data set [15] were 93.2% and 92%, respectively. The inhibition result in data set [16] was “Active”. Moreover, in the data set on Mus musculus [17], the outcome was Active. Moreover, the Vd in data set [18] amounted to 1.2 L/kg. The half-maximal inhibitory concentration (IC50) in data set [19] came out at 550 nM. Further, in the data set with Mus musculus [20], the Activity result is given as “Non-Toxic”.
